# The list is not random: actives were taken first. Their share in the collection is about 2.3%.
# TRPC4 block = blocks the mouse TRPC4 cation channel; Q9QUQ5; HEK293 TRPC4beta/mu-opioid, DAMGO-evoked Fluo4 calcium flux; stronger effect = lower value; B-score at 10 µM; 0.39% of 300,000 active; AID 2247;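 active = B-score over 3 SD under the library average, no early fluorescence shift, positive overall ratio signal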
#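 Material: HEK293 cells with stable TRPC4beta plus mu-opioid receptor expression / Probe or stimulus: DAMGO in two steps, submaximal then maximal / Compound: single concentration per test compound / Technique: kinetic Fluo4 fluorescence imaging of calcium influx / Read-out: per-well B score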
# TRPC4 PAM = TRPC4 (mouse) allosteric potentiation. AID 2227. Q9QUQ5. HEK293 TRPC4beta/mu-opioid, DAMGO EC20, Fluo-4 Ca2+ flux; stronger effect = higher value. B-score at 10 µM. 0.42% of 310,000 active;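 active = B-score of calcium response area above 5 SD of library B-scores, with initial fluorescence ratio within 5 SD of library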;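 also: B-score of integrated fluorescence ratio over time as area under calcium response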
# TRPC6 inhibitor = blocks the mouse TRPC6 cation channel. 1.1% of 310,000 active. B-score at 10 µM. AID 2553. HEK293-TRPC6, membrane potential dye, ACh-evoked depolarization; stronger effect = lower value. Q61143;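 active = B-score under library mean minus 3 SD, initial fluorescence not abnormally high, positive integrated signal ratio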;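 also: B-score derived from integrated fluorescence ratio over the kinetic read; more negative B-score means stronger inhibition of depolarization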
# Target sequence (Q61143 whole entry, looked up): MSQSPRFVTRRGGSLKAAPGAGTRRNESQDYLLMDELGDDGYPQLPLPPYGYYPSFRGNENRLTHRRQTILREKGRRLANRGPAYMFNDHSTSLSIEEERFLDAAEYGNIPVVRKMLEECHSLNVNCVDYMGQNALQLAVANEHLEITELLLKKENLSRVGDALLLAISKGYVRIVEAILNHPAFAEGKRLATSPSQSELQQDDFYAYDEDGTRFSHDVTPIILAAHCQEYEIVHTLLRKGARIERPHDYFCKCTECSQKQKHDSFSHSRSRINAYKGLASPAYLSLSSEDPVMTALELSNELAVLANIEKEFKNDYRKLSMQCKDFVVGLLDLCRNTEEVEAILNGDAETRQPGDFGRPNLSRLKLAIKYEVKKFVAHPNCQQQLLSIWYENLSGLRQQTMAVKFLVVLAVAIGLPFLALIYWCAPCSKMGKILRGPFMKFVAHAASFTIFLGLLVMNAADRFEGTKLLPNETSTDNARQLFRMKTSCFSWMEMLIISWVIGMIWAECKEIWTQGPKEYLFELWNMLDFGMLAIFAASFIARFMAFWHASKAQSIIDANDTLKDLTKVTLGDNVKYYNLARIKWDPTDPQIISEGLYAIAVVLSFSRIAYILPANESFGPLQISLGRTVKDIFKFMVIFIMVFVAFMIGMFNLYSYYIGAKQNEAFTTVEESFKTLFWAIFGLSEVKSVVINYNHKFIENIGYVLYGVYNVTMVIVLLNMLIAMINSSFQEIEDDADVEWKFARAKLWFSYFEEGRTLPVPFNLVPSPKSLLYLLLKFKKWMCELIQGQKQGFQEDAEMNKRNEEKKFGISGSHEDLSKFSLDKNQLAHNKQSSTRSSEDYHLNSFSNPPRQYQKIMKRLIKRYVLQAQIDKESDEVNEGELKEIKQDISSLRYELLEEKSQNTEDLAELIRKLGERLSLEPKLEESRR
# TRPC4 agonist = opens the mouse TRPC4 cation channel | HEK293 TRPC4beta/mu-opioid, Fluo4 calcium fluorescence; stronger effect = higher value | B-score at 10 µM | 0.49% of 310,000 active | AID 2237;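 active = B-score above 5 SD of library B-scores, and initial fluorescence ratio not above library mean plus 5 SD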;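 also: positive B-score marks a calcium rise read as TRPC4 activation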
#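 Assay system: HEK293 cells stably co-expressing mouse TRPC4beta and mu-opioid receptor / Timing: Fluo4 dye loading 45 min at room temperature, 110 s recording / Signal: Fluo4 calcium-sensitive dye fluorescence, kinetic, 1 Hz baseline / Read-out: integrated baseline-normalised fluorescence ratio, converted to per-well B score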
# TRPC6 act = mouse TRPC6 channel activation. 0.13% of 310,000 active. AID 2550. B-score at 10 µM. HEK293-TRPC6 membrane potential dye fluorescence; stronger effect = higher value. Q61143;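 active = B-score of the integrated fluorescence ratio above library mean plus 3 SD, and starting fluorescence ratio within library mean plus 5 SD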;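 also: higher score means more depolarization so channel activation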
# DNA FID counter = displaces DNA intercalator in HCV helicase counter-screen; DNA fluorescent intercalator displacement, fluorescence; inhibition, % at 7.9 µM; 0.17% of 290,000 active; AID 1845; in the data active = inhibition above about 37%;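 also: 0% = vehicle and 100% = reference compound; higher means more ethidium bromide displaced from hairpin DNA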
# TRPC4 spec 2 = second selectivity test of TRPC6 inhibitors: effect on mouse TRPC4 | inhibition, % at 10 µM | AID 2776 | 42% of 920 active | shares compounds with TRPC6 inhibitor | HEK293 TRPC4/MOR, membrane potential dye fluorescence; channel activated by saturating DAMGO dose;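 active = compounds whose fluorescence signal differed from control wells by over 3 SD, either direction, in both duplicate plates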
# TRPC4 spec = tests whether TRPC6 inhibitors also affect mouse TRPC4. shares compounds with TRPC6 inhibitor. HEK293 TRPC4/mu-opioid, membrane potential fluorescence. activity change, negative = inhibition, % at 10 µM. 61% of 920 active. AID 2777;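 active = rise or fall in signal beyond 3 SD of buffer-only wells in both replicate plates, either sign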;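 also: integrated kinetic ratio of fluorescence range over baseline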
# HEK293 MPD ctr 2-1 = parental HEK293 nonspecific activity of TRPC6 inhibitors, second screen. AID 2779. 31% of 920 active. signal change vs control, % at 10 µM. parental HEK293 membrane potential dye fluorescence; maximal acetylcholine challenge after compound addition. shares compounds with TRPC6 inhibitor;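 active = membrane potential signal moving either way by over 3 SD of the maximum-effect control, in both duplicate plates, meaning non-specific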
# HEK293 MPD ctr-1 = checks TRPC6 inhibitor effects in parental HEK293 cells | shares compounds with TRPC6 inhibitor | parental HEK293 membrane potential dye fluorescence | membrane potential signal change, % at 10 µM | 60% of 920 active | AID 2780;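 active = membrane potential signal shifting up or down by more than 3 SD of buffer-only wells, on both duplicate plates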
# HEK293 MPD ctr-2 = parental HEK293 nonspecific activity of TRPC6 modulators. shares compounds with TRPC6 inhibitor. 51% of 2,400 active. membrane potential dye fluorescence. membrane potential signal change, % at 10 µM. AID 488924;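 active = membrane potential signal moves up or down beyond 5 SD from buffer-only wells, on both duplicate plates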
# HEK293 MPD ctr 2-2 = second check of TRPC6 modulator effects in parental HEK293 cells. membrane potential dye fluorescence; after compound, maximal acetylcholine stimulation. inhibition, % at 10 µM. AID 488926. 14% of 2,400 active. shares compounds with TRPC6 inhibitor;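 active = membrane potential signal drops by more than 5 SD from the mean control signal, in both duplicate plates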;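 also: plate controls were acetylcholine ECmax control wells for no effect and buffer only wells for full effect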
# TRPC4 ctr mod = tests whether TRPC6 modulators also affect mouse TRPC4; shares compounds with TRPC6 inhibitor; HEK293 TRPC4/mu-opioid, membrane potential fluorescence; percent change from control (negative = decrease, positive = increase), % at 10 µM; 69% of 2,400 active;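 active = membrane potential signal moved up or down beyond 5 SD of buffer control wells, in both duplicate plates, actives on both sides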;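 also: plate controls were assay buffer wells for no effect and DAMGO maximal-effect wells for full effect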
# TRPC4/MOR inh 2 = mouse TRPC4 off-target activity of TRPC6 modulators, second screen. 55% of 2,400 active. shares compounds with TRPC6 inhibitor. inhibition, % at 10 µM. HEK293 TRPC4/mu-opioid, membrane potential dye fluorescence; stimulated with maximal-effect DAMGO. AID 488928;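 active = drop in membrane potential signal beyond 5 SD of the control wells in both duplicate plates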;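 also: TRPC4 counter screen for TRPC6 hits run under conditions tuned for TRPC6 not TRPC4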
# TRPC6 block conf = confirmation of mouse TRPC6 inhibitors; inhibition, % at 10 µM; 43% of 3,300 active; HEK293-TRPC6, membrane potential dye, ACh-evoked depolarization; shares compounds with TRPC6 inhibitor;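 active = fluorescence ratio falls more than 5 SD below the full-stimulation control mean, in both duplicate runs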;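 also: integrated fluorescence ratio of peak minus minimum over baseline after agonist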
# TRPC6 act conf = mouse TRPC6 activator confirmation. AID 488961. 11% of 2,800 active. HEK293-TRPC6 membrane potential dye fluorescence, FDSS. shares compounds with TRPC6 inhibitor. activation, % at 10 µM;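 active = ratio signal rise beyond 5 SD above unstimulated control wells' mean, seen in both duplicate runs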;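 also: plate controls were buffer EC0 wells for no effect and acetylcholine ECmax response for full effect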
# An asterisk follows results filed as active; i = inactive; · = no result given; ! = not active in a repeat.
SMILES,TRPC4 block,TRPC4 PAM,TRPC6 inhibitor,TRPC4 agonist,TRPC6 act,DNA FID counter,HEK293 MPD ctr-2,HEK293 MPD ctr 2-2,TRPC4 ctr mod,TRPC4/MOR inh 2,TRPC6 block conf,TRPC6 act conf,others
Cc1ccc2sc(N(CCCN(C)C)C(=O)c3ccc(S(=O)(=O)N(C)Cc4ccccc4)cc3)nc2c1C,i,i,i,i,i,·,·,·,·,·,·,·,
CCN(CC(=O)Nc1c(F)cccc1F)C(=O)c1ccc(S(=O)(=O)NCc2ccco2)cc1,i,i,i,i,i,·,·,·,·,·,·,·,
CCCCN1C(=S)SC(C)(C)C1/[N+]([O-])=C/c1cccnc1 (configuration not stated),i,i,-6.61*,i,i,0.4,·,·,·,·,56.6%*,·,TRPC4 spec 2=i;TRPC4 spec=i;HEK293 MPD ctr 2-1=i;HEK293 MPD ctr-1=i
CCC(C)c1ccccc1N1CC(C(=O)NCCc2ccc(OC)c(OC)c2)CC1=O (configuration not stated),i,i,i,i,i,·,·,·,·,·,·,·,
Cc1cc(C)nc(/N=C(\N)Nc2ccc(SC(F)F)cc2)n1,i,i,-6.4*,43*,i,-1.6,-132.0%*,i,-23.0%*,48.0%*,i,i,
COc1ccccc1N1CCN(C(=O)c2cc(-c3ccccc3O)on2)CC1,i,i,-5.92*,i,i,-28.9,i,i,i,i,i,i,
Cc1cc(OCCN2CCOCC2)nc2ccccc12,i,i,i,i,i,8.5,·,·,·,·,·,·,
Nc1c2c(nc3ccccc13)N(C1CCCCC1)CC2,-6*,i,-11.6*,i,i,·,·,·,·,·,109.0%*,i,TRPC4 spec 2=27.0%*;TRPC4 spec=-28.0%*;HEK293 MPD ctr 2-1=-2.5%*;HEK293 MPD ctr-1=-388.0%*
c1ccc(-n2cc(CN3CCCC(CN4CCCC4)C3)c(-c3ccc4c(c3)OCO4)n2)cc1 (configuration not stated),i,i,-5.81*,i,i,40.5*,i,i,i,73.0%*,i,i,
Cc1ccc(OCC(=O)NCCNC(=O)c2ccco2)cc1C,i,i,i,i,i,-7.1,·,·,·,·,·,·,
O=C(c1cccs1)N1CCN(C23CC4CC(CC(C4)C2)C3)CC1,i,i,-6.33*,i,i,-5.8,114.5%*,i,17.5%*,i,44.5%*,·,
Cc1ccc(NCc2nnc(SCCN3CCCCC3)n2CC2CCCO2)c(C)c1 (configuration not stated),i,i,-5.71*,i,i,7.5,i,i,15.5%*,35.0%*,41.0%*,i,
Cc1c(C(N)=O)c(-c2ccccc2)nn1-c1ccccc1,i,i,i,i,i,-4.7,·,·,·,·,·,·,
Cc1c(OCC(=O)N2C[C@H]3C[C@@H](C2)c2cccc(=O)n2C3)ccc2c3c(c(=O)oc12)CCCC3,i,i,-7*,i,i,-32.2,·,·,·,·,76.7%*,·,TRPC4 spec 2=i;TRPC4 spec=5.1%*;HEK293 MPD ctr 2-1=17.0%*;HEK293 MPD ctr-1=5.9%*
COc1ccccc1OCC(=O)OCC(=O)Nc1sccc1C(N)=O,i,i,-5.42*,i,i,-3.6,i,i,i,i,i,i,
O=C(/C=C/c1ccco1)N(Cc1ccccc1F)C1CCS(=O)(=O)C1 (configuration not stated),i,i,i,i,i,-41.7,·,·,·,·,·,·,
Cc1ccc(C)c(NC(=O)CCc2nnc3ccc(N4CCCC4)nn23)c1,i,i,i,i,i,-42.4,·,·,·,·,·,·,
CCOC(=O)N1CCC(c2cc(=O)n3[nH]c(C)c(-c4ccc(F)cc4)c3n2)CC1,i,i,i,i,15.6*,-37.5,i,i,i,i,·,195.5%*,
O=C(CCN1N=C(c2ccccc2)CCC1=O)NCCCN1CCOCC1,i,i,i,i,i,-0.1,·,·,·,·,·,·,
Cc1cc(NCCCN2CCOCC2)n2nc(C)c(-c3ccccc3)c2n1,i,i,-6.06*,i,i,19.1,-171.0%*,i,-31.0%*,38.0%*,i,i,
COc1ccc(N2CCN(S(=O)(=O)CC34CCC(CC3=O)C4(C)C)CC2)cc1 (configuration not stated),i,i,i,i,i,-25.4,·,·,·,·,·,·,
COc1cc2c(c(OC)c1OC)-c1c(cc3c(c1OC)OCO3)[C@@H](OC(C)=O)[C@H](C)[C@H](C)C2,i,i,i,i,i,·,·,·,·,·,·,·,
Cn1c(/C=C/c2ccccc2)nc2ccccc21,i,i,-7.92*,i,i,-2.5,·,·,·,·,i,i,TRPC4 spec 2=23.0%*;TRPC4 spec=3.3%*;HEK293 MPD ctr 2-1=i;HEK293 MPD ctr-1=-204.0%*
O=C(CCCN1CCC(c2ccccc2)C1)c1ccc2c(c1)OCCO2 (configuration not stated),i,i,-6.5*,i,i,14.4,111.5%*,i,i,77.0%*,67.5%*,·,
C[n+]1cccc(/C=N/Nc2nc(Cl)c(C#N)c(Cl)c2Cl)c1,i,i,-6.24*,i,i,11.5,i,79.5%*,-13.5%*,i,i,i,
CCOC(=O)c1[nH]c2ccccc2c1CCCN1C(=O)c2ccccc2C1=O,i,i,-6.88*,i,i,-8.6,·,·,·,·,i,i,TRPC4 spec 2=i;TRPC4 spec=i;HEK293 MPD ctr 2-1=i;HEK293 MPD ctr-1=i
COc1cccc(NC(=S)N2CCC(c3ccc(C)cc3)C2)c1 (configuration not stated),i,i,i,i,i,-22.5,·,·,·,·,·,·,
